Test results as given in publication PMC5800871 (European journal of medicinal chemistry, 2017).
Counter-ions that a name gives are not always drawn.

Experiments:
Assay type in all cases: in vitro ADME
CYP2C19 = CYP2C19 (Homo sapiens, UniProt P33261); assay: Cytochrome P450 inhibition assay, CYP2C19; conditions: CYP activity as % of control, 10 μM, human liver microsomes
CYP2D6 = CYP2D6 (Homo sapiens, UniProt P10635); assay: Cytochrome P450 inhibition assay, CYP2D6; conditions: CYP activity as % of control, 10 μM, human liver microsomes
Sequence of CYP2D6 (P10635 whole entry): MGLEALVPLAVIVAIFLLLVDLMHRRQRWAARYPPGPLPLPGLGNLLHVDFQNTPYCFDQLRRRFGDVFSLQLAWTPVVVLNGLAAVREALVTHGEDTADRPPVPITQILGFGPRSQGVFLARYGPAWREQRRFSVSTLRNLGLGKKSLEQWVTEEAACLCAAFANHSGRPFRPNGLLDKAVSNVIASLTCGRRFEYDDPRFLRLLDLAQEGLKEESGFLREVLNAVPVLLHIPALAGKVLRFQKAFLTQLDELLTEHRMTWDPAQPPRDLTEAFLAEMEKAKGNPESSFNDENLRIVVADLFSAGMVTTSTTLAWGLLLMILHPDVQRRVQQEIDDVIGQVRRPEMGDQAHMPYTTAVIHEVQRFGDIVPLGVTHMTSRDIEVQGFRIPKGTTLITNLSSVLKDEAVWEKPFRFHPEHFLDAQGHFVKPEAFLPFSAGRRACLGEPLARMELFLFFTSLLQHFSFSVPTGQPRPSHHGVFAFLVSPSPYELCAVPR

CYP 3A4 = assay: Cytochrome P450 inhibition assay, CYP3A4; conditions: CYP activity as % of control, 10 μM, human liver microsomes
[1] = Liver microsomal stability, mouse; conditions: 1 μM, 0.5 mg/mL microsomal protein, NADPH, 37 °C
Procedure, shortened: (§1)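 Liver microsomes (human pool of 150 donors; dog, rat, mouse) at 0.5 mg/mL protein in 100 mM phosphate buffer pH 7.4 with test compound at 1 μM final, 37 °C. Started with NADPH regeneration system and stopped with ice-cold acetonitrile at 0 and 30 min. Supernatant analysed by LC-MS/MS. Percent parent remaining from peak areas against the 0 min sample (100 %), stopped before NADPH addition.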

[2] = Liver microsomal stability, dog; conditions: 1 μM, 0.5 mg/mL microsomal protein, NADPH, 37 °C
Procedure, shortened: as §1

CYP2C9 = CYP2C9 (Homo sapiens, UniProt P11712); assay: Cytochrome P450 inhibition assay, CYP2C9; conditions: CYP activity as % of control, 10 μM, human liver microsomes
Sequence of CYP2C9 (P11712 whole entry): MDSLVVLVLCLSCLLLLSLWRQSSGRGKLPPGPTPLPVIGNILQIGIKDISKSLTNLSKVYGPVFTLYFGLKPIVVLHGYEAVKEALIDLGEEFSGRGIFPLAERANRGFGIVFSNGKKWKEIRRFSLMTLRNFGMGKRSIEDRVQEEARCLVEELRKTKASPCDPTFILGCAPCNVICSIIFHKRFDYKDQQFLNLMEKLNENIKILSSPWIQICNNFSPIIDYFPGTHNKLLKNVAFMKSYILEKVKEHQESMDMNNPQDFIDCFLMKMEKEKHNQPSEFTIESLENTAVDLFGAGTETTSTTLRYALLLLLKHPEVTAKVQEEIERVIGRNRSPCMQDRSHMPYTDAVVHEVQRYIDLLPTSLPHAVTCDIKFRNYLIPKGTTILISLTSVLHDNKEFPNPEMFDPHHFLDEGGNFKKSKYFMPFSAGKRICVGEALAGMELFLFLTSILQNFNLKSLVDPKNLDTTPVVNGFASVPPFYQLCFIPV

[3] = Liver microsomal stability, rat; conditions: 1 μM, 0.5 mg/mL microsomal protein, NADPH, 37 °C
Procedure, shortened: as §1

CYP1A2 = biological target: T1, CYP1A2 (Homo sapiens, UniProt P05177); assay: Cytochrome P450 inhibition assay, CYP1A2; conditions: CYP activity as % of control, 10 μM, human liver microsomes
T1 sequence (P05177 1-516): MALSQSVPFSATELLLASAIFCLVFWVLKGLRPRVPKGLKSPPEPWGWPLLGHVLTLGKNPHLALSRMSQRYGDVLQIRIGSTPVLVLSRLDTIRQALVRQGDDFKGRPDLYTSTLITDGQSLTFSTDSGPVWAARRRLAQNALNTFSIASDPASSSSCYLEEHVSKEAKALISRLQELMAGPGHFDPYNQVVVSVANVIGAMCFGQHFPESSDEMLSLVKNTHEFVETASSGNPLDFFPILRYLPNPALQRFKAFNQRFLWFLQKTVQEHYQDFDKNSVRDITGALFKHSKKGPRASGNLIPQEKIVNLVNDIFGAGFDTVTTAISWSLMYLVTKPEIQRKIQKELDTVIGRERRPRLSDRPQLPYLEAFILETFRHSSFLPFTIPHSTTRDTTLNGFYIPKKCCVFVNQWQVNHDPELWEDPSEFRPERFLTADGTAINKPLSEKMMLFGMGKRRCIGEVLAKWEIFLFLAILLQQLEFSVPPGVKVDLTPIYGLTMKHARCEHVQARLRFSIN

[4] = Liver microsomal stability, human; conditions: 1 μM, 0.5 mg/mL microsomal protein, NADPH, 37 °C
Procedure, shortened: as §1

Sequence of CYP2C19 (P33261 whole entry): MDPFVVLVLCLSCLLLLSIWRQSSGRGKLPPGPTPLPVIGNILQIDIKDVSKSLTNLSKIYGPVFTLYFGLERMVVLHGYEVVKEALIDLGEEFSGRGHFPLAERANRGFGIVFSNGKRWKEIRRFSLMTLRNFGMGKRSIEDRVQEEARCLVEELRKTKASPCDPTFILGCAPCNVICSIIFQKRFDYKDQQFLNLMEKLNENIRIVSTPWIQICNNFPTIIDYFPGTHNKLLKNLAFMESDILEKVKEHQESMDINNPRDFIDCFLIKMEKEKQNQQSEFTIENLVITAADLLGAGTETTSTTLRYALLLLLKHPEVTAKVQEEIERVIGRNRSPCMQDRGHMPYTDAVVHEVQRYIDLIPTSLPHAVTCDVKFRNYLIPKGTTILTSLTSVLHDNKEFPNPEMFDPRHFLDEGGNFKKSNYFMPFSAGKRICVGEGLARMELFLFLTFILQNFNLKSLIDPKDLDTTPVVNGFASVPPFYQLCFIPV

Compound | Cytochrome P450 inhibition (% of control) 2C19 (CYP2C19) | Cytochrome P450 inhibition (% of control) 2D6 (CYP2D6) | Cytochrome P450 inhibition (% of control) 3A4 (CYP 3A4) | Liver microsomal stability (% remaining after 30 min) Mouse [1] [% remaining after 30 min] | Liver microsomal stability (% remaining after 30 min) Dog [2] [% remaining after 30 min] | Cytochrome P450 inhibition (% of control) 2C9 (CYP2C9) | Liver microsomal stability (% remaining after 30 min) Rat [3] [% remaining after 30 min] | Cytochrome P450 inhibition (% of control) 1A2 (CYP1A2) | Liver microsomal stability (% remaining after 30 min) Human [4] [% remaining after 30 min]
C=CC(=O)Nc1cc(Nc2nccc(Nc3ccccc3S(=O)(=O)C(C)C)n2)c(OC)cc1N(C)CCN(C)C [Compound 7a, N-(2-((2-(Dimethylamino)ethyl)(methyl)amino)-5-((4-((2-(isopropylsulfonyl)phenyl)amino)pyrimidin-2-yl)amino)-4-methoxyphenyl)acrylamide] | 87 % of control | 67 % of control | 40 % of control | 8 | 48 | 90 % of control | 22 | 80 % of control | 5
C=CC(=O)Nc1cc(Nc2ncc(F)c(Nc3ccccc3S(=O)(=O)C(C)C)n2)c(OC)cc1N(C)CCN(C)C [Compound 7b, N-(2-((2-(Dimethylamino)ethyl)(methyl)amino)-5-((5-fluoro-4-((2-(isopropylsulfonyl)phenyl)amino)pyrimidin-2-yl)amino)-4-methoxyphenyl)acrylamide] | 93 % of control | 95 % of control | 51 % of control | 15 | 27 | 94 % of control | 11 | 91 % of control | 26
C=CC(=O)Nc1cc(Nc2ncc(I)c(Nc3ccccc3S(=O)(=O)C(C)C)n2)c(OC)cc1N(C)CCN(C)C [Compound 7d, N-(2-((2-(Dimethylamino)ethyl)(methyl)amino)-5-((5-iodo-4-((2-(isopropylsulfonyl)phenyl)amino)pyrimidin-2-yl)amino)-4-methoxyphenyl)acrylamide] | 86 % of control | 82 % of control | 47 % of control | 10 | 19 | 88 % of control | 14 | 81 % of control | 14
C=CC(=O)Nc1cc(Nc2nccc(Nc3ccccc3S(=O)(=O)N(C)C)n2)c(OC)cc1N(C)CCN(C)C [Compound 7i, N-(2-((2-(Dimethylamino)ethyl)(methyl)amino)-5-((4-((2-(N,N-dimethylsulfamoyl)phenyl)amino)pyrimidin-2-yl)amino)-4-methoxyphenyl)acrylamide] |  |  |  | 5 |  | 88 % of control |  | 82 % of control | 10
C=CC(=O)Nc1cc(Nc2ncc(I)c(Nc3ccccc3S(=O)(=O)N(C)C)n2)c(OC)cc1N(C)CCN(C)C [Compound 7l, N-(2-((2-(Dimethylamino)ethyl)(methyl)amino)-5-((4-((2-(N,N-dimethylsulfamoyl)phenyl)amino)-5-iodopyrimidin-2-yl)amino)-4-methoxyphenyl)acrylamide] |  |  |  | 12 |  |  | 12 |  | 

Further lines, results first:

Cytochrome P450 inhibition (% of control) 2C19 (CYP2C19) | Cytochrome P450 inhibition (% of control) 2D6 (CYP2D6) | Cytochrome P450 inhibition (% of control) 3A4 (CYP 3A4) | Liver microsomal stability (% remaining after 30 min) Mouse [1] [% remaining after 30 min] | Liver microsomal stability (% remaining after 30 min) Dog [2] [% remaining after 30 min] | Cytochrome P450 inhibition (% of control) 2C9 (CYP2C9) | Liver microsomal stability (% remaining after 30 min) Rat [3] [% remaining after 30 min] | Cytochrome P450 inhibition (% of control) 1A2 (CYP1A2) | Liver microsomal stability (% remaining after 30 min) Human [4] [% remaining after 30 min] | Compound
>100 % of control | 87 % of control | 89 % of control | 76 | 73 | 90 % of control | 78 | 84 % of control | 70 | C=CC(=O)Nc1cc(Nc2nccc(Nc3ccccc3P(C)(C)=O)n2)c(OC)cc1N(C)CCN(C)C [Compound 7e, N-(2-((2-(Dimethylamino)ethyl)(methyl)amino)-5-((4-((2-(dimethylphosphoryl)phenyl)amino)pyrimidin-2-yl)amino)-4-methoxyphenyl)acrylamide trifluoroacetate salt]
 |  | 91 % of control | 66 |  | >100 % of control | 76 | 93 % of control | 61 | C=CC(=O)Nc1cc(Nc2ncc(Cl)c(Nc3ccccc3P(C)(C)=O)n2)c(OC)cc1N(C)CCN(C)C [Compound 7g, N-(5-((5-Chloro-4-((2-(dimethylphosphoryl)phenyl)amino)pyrimidin-2-yl)amino)-2-((2-(dimethylamino)ethyl)(methyl)amino)-4-methoxyphenyl)acrylamide trifluoroacetate salt]
 |  | 88 % of control |  |  | >100 % of control | 81 | 91 % of control | 65 | C=CC(=O)Nc1cc(Nc2ncc(I)c(Nc3ccccc3P(C)(C)=O)n2)c(OC)cc1N(C)CCN(C)C [Compound 7h, N-(2-((2-(Dimethylamino)ethyl)(methyl)amino)-5-((4-((2-(dimethylphosphoryl)phenyl)amino)-5-iodopyrimidin-2-yl)amino)-4-methoxyphenyl)acrylamide trifluoroacetate salt]
91 % of control | >100 % of control |  | 10 |  |  | 7 | >100 % of control |  | C=CC(=O)Nc1cc(Nc2ncc(F)c(Nc3ccccc3S(=O)(=O)N(C)C)n2)c(OC)cc1N(C)CCN(C)C [Compound 7j, N-(2-((2-(Dimethylamino)ethyl)(methyl)amino)-5-((4-((2-(N,N-dimethylsulfamoyl)phenyl)amino)-5-fluoropyrimidin-2-yl)amino)-4-methoxyphenyl)acrylamide]
 |  |  |  | 31 |  |  |  |  | C=CC(=O)Nc1cc(Nc2ncc(Cl)c(Nc3ccccc3S(=O)(=O)N(C)C)n2)c(OC)cc1N(C)CCN(C)C [Compound 7k, N-(5-((5-Chloro-4-((2-(N,N-dimethylsulfamoyl)phenyl)amino)pyrimidin-2-yl)amino)-2-((2-(dimethylamino)ethyl)(methyl)amino)-4-methoxyphenyl)acrylamide]
